As a reminder, the inhibition is the change of the read-out against control, counted positive when it falls. For orientation: Emax means the greatest response seen or fitted, relative to the assay's reference. The term IC50 denotes the concentration that gives 50% inhibition.

These results are taken from ChEMBL document CHEMBL3997796 (J Med Chem, 2017).

The source made the active and inactive calls. The rule behind the calls is not given here.

The target of data set [1] is T1, Autotaxin (Homo sapiens, UniProt Q13822). Kind of data set: Inhibition of recombinant human C-terminal FLAg-tagged ATX nucleotide pyrophosphate phosphatase activity expressed in baculovirus infected sf9 cells using pNP-TMP as substrate measured every 2 mins for 1 hr by fluorescence assay.
Data set [2] concerns the target T1, Autotaxin. The data set can be described thus: Competitive inhibition of recombinant human C-terminal FLAg-tagged ATX expressed in baculovirus infected sf9 cells using varying levels of FRET based FS-3 substrate at 0.5 to 2 times IC50 measured every 2 mins for 1 hr by Michaelis-Menten plot analysis.
Data set [3] addresses T2, Lysophosphatidic acid receptor 1 (Homo sapiens, UniProt Q92633). Kind of data set: Agonist activity at LPA1 receptor (unknown origin) expressed in rat RH7777 cells assessed as increase in intracellular calcium level up to 10 uM measured every 3.42 secs for 70 secs by Fura-2-AM dye based fluorescence assay. In kind it is functional, cell-based.
Data set [4] concerns the target T3, Lysophosphatidic acid receptor 3 (Homo sapiens) (UniProt Q9UBY5).
T3 sequence (whole entry): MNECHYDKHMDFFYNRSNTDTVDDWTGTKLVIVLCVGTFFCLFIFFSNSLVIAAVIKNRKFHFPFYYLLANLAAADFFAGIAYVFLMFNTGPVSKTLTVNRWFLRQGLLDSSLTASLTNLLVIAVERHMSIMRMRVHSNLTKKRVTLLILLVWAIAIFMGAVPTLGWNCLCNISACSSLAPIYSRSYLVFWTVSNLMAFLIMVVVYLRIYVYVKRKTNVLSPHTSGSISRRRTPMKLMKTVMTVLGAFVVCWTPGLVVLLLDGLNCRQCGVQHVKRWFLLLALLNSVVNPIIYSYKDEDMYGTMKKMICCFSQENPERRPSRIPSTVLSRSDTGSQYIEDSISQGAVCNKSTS
The data set can be described thus: Agonist activity at LPA3 receptor (unknown origin) expressed in rat RH7777 cells assessed as increase in intracellular calcium level up to 10 uM measured every 3.42 secs for 70 secs by Fura-2-AM dye based fluorescence assay. In kind it is functional, cell-based. On the technique in general: Calcium flux is commonly read through the fluorescence of an indicator in the cells.

The target in data set [5] is Lysophosphatidic acid receptor 2 (Homo sapiens) (UniProt Q9HBW0). The data set can be described thus: Agonist activity at LPA2 receptor (unknown origin) expressed in MEF cells assessed as increase in intracellular calcium level up to 10 uM measured every 3.42 secs for 70 secs by Fura-2-AM dye based fluorescence assay. In kind it is functional, cell-based.
Chain of Lysophosphatidic acid receptor 2 (Homo sapiens) (Q9HBW0 whole entry): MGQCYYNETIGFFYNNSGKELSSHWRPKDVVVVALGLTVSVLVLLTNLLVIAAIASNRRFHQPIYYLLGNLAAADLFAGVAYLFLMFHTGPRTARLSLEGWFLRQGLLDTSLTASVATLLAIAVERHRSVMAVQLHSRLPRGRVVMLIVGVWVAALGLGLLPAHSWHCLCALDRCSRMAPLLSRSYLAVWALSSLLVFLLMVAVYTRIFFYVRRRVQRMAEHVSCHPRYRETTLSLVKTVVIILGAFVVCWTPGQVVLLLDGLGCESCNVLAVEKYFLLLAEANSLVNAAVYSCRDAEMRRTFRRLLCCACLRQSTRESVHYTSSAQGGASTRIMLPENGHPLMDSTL
The target in data set [6] is Lysophosphatidic acid receptor 4 (Homo sapiens) (UniProt Q99677). Kind of data set: Agonist activity at LPA4 receptor (unknown origin) expressed in CHO cells assessed as increase in intracellular calcium level up to 10 uM measured every 3.42 secs for 70 secs by Fura-2-AM dye based fluorescence assay. In kind it is functional, cell-based.
Chain of Lysophosphatidic acid receptor 4 (Homo sapiens) (Q99677 whole entry): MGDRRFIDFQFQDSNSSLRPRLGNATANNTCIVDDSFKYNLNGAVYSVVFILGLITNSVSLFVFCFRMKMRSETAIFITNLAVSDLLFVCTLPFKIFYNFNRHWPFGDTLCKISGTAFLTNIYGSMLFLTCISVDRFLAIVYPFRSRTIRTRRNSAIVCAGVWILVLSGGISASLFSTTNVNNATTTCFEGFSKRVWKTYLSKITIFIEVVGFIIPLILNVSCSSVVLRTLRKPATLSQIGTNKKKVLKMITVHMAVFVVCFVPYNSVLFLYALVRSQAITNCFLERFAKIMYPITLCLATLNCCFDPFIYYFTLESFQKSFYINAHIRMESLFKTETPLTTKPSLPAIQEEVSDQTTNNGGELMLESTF
Data set [7] concerns the target Lysophosphatidic acid receptor 5 (Homo sapiens) (UniProt Q9H1C0). Kind of data set: Agonist activity at FLAG-tagged LPA5 receptor (unknown origin) expressed in rat B103 cells assessed as increase in intracellular calcium level up to 10 uM measured every 3.42 secs for 70 secs by Fura-2-AM dye based fluorescence assay. In kind it is functional, cell-based.
Data set [8] deals with T2, Lysophosphatidic acid receptor 1. Kind of data set: Antagonist activity at LPA1 receptor (unknown origin) expressed in rat RH7777 cells assessed as inhibition of LPA-induced intracellular calcium level up to 100 uM measured every 3.42 secs for 70 secs by Fura-2-AM dye based fluorescence assay relative to LPA. In kind it is functional, cell-based.
The target is the same in data set [9]. Kind of data set: Antagonist activity at LPA1 receptor (unknown origin) expressed in rat RH7777 cells assessed as inhibition of LPA-induced intracellular calcium level measured every 3.42 secs for 70 secs by Fura-2-AM dye based fluorescence assay. In kind it is functional, cell-based. The settings on record: read-out: IC50.
In data set [10] the target is T3, Lysophosphatidic acid receptor 3 (Homo sapiens). The data set can be described thus: Antagonist activity at LPA3 receptor (unknown origin) expressed in rat RH7777 cells assessed as inhibition of LPA-induced intracellular calcium level up to 100 uM measured every 3.42 secs for 70 secs by Fura-2-AM dye based fluorescence assay. In kind it is functional, cell-based.

In data set [11] the target is Lysophosphatidic acid receptor 2 (Homo sapiens) (UniProt Q9HBW0). Kind of data set: Antagonist activity at LPA2 receptor (unknown origin) expressed in MEF cells assessed as inhibition of LPA-induced intracellular calcium level up to 100 uM measured every 3.42 secs for 70 secs by Fura-2-AM dye based fluorescence assay. In kind it is functional, cell-based.
The target of data set [12] is Lysophosphatidic acid receptor 4 (Homo sapiens) (UniProt Q99677). Kind of data set: Antagonist activity at LPA4 receptor (unknown origin) expressed in CHO cells assessed as inhibition of LPA-induced intracellular calcium level up to 100 uM measured every 3.42 secs for 70 secs by Fura-2-AM dye based fluorescence assay. In kind it is functional, cell-based.
Data set [13] addresses Lysophosphatidic acid receptor 5 (Homo sapiens) (UniProt Q9H1C0). The data set can be described thus: Antagonist activity at FLAG-tagged LPA5 receptor (unknown origin) expressed in rat B103 cells assessed as inhibition of LPA-induced intracellular calcium level up to 100 uM measured every 3.42 secs for 70 secs by Fura-2-AM dye based fluorescence assay. In kind it is functional, cell-based.

In data set [14] the target is T4, Glycerophosphocholine cholinephosphodiesterase ENPP6 (Homo sapiens) (UniProt Q6UWR7).
T4 sequence (whole entry): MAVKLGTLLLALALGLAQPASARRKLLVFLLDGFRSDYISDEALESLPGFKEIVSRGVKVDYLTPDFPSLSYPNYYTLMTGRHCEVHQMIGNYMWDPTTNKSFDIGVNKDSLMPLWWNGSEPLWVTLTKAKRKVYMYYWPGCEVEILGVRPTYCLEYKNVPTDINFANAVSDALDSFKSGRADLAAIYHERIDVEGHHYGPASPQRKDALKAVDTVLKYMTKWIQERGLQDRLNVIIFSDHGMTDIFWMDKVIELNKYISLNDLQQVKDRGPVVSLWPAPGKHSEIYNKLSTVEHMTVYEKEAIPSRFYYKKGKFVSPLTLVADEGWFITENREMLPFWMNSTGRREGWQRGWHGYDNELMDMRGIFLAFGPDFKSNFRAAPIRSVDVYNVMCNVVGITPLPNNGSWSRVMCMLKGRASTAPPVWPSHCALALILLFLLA
Kind of data set: Inhibition of ENPP6 (unknown origin) using pNPPC as substrate measured every 2 mins for 1 hr by […]. A digest of the protocol: (§1)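 10 nM ENPP6 or ENPP7, 10 μM pNPPC, compound 0–10 μM, triplicate; ENPP6 buffer 100 mM Tris, 500 mM NaCl, 0.05% Triton pH 9.0; ENPP7 buffer 50 mM Tris, 150 mM NaCl, 10 mM taurocholate pH 8.5; 405 nm absorbance every 2 min for 1 h.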

The target of data set [15] is T5, Ectonucleotide pyrophosphatase/phosphodiesterase family member 7 (Homo sapiens) (UniProt Q6UWV6).
T5 sequence (whole entry): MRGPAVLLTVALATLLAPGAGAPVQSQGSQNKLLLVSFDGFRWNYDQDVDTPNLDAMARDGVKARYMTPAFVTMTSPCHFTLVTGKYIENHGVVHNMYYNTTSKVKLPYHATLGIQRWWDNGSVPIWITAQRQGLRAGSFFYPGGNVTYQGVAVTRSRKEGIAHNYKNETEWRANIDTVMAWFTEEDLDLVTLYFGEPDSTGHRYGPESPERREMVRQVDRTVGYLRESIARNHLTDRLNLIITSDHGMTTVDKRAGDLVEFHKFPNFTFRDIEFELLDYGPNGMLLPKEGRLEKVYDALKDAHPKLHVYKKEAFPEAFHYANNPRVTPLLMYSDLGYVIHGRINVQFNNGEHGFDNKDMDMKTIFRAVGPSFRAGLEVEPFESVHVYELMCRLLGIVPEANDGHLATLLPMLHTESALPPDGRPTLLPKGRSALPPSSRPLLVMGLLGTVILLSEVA
The data set can be described thus: Inhibition of ENPP7 (unknown origin) using pNPPC as substrate measured every 2 mins for 1 hr by […]. A digest of the protocol:
as §1

Data set [16] deals with T1, Autotaxin. Kind of data set: Inhibition of ATX (unknown origin) expressed in human A2058 cells assessed as inhibition of LPC-induced cell invasion after 20 hrs by calcein-AM dye based matrigel-mediated Boyden chamber assay.
For data set [17], the system named is B16-F10. Kind of data set: Antitumor activity against mouse B16F10 cells implanted in C57BL/6 mouse assessed as reduction in metastatic tumor nodules on lungs at 1 mg/kg, ip administered daily up to 10 days measured on day 21. In kind it is functional, organism-based. A digest of the protocol: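 C57BL/6 mice, 8–12 weeks, given 1 × 10^5 B16F10 cells by tail vein; 1 mg/kg i.p. daily from day 0 (before inoculation) to day 10, vehicle PBS with 1% DMSO and 50 μM charcoal-stripped mouse serum albumin; sacrifice day 21, lung nodules counted; one-way ANOVA with Bonferroni.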

Data set [18] concerns 4T1. The data set can be described thus: Growth inhibition of mouse 4T1 cells up to 10 uM after 48 hrs by CellTiter blue assay. In kind it is cell-based. The settings on record: 4t1, 48 h. A general note: Alamar Blue is a resazurin reagent that responds to reducing activity.
Data set [19] addresses Autotaxin (Mus musculus) (UniProt Q9R1E6). The data set can be described thus: Inhibition of ATX in paclitaxel-resistant mouse 4T1 cells assessed as potentiation of paclitaxel-induced antiproliferative activity by measuring reduction in cell viability at 5 uM measured after 3 days by CellTiter blue assay. A digest of the protocol:
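Paclitaxel-resistant 4T1-TaxR (stepwise PT 40, 100, 200 nM) grown as mammospheres, 3.5 × 10^3 cells/well in serum-free RPMI with N-2, 20 ng/mL FGF and EGF, 4 days; spheres treated 3 days with 100 nM PT with or without inhibitor at 5 μM; CellTiter Blue; quadruplicate, three experiments.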

Data set [20] concerns the target T1, Autotaxin. The data set can be described thus: Inhibition of ATX (unknown origin) expressed in human A2058 cells assessed as inhibition of LPC-induced cell invasion at 10 uM after 20 hrs by calcein-AM dye based matrigel-mediated Boyden chamber assay.
Data set [21] in a line: Stability in mouse 4T1 cells assessed as parent compound remaining at 10 uM after 16 hrs by LC-MS/MS method. In kind it is ADME, cell-based. As to conditions: read-out: Stability. In outline:
(§2)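 4T1 cells (1 × 10^4/well) attached overnight, then 10 μM compound in DMEM with 1% charcoal-stripped FBS (0.1% DMSO final); quadruplicate samples at 0, 16, 40 h, centrifuged, diethyl ether extracted twice, LC-MS/MS peak areas normalized to 0 h.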

Data set [22] is described as follows: Stability in mouse 4T1 cells assessed as parent compound remaining at 10 uM after 40 hrs by LC-MS/MS method. In kind it is ADME, cell-based. The settings on record: read-out: Stability. In outline: as §2
For data set [23], the system named is 4T1. The data set can be described thus: Growth inhibition of mouse 4T1 cells at 3 uM after 48 hrs by CellTiter blue assay. In kind it is cell-based. The settings on record: 4t1, 48 h.

T2 sequence (Q92633 whole entry): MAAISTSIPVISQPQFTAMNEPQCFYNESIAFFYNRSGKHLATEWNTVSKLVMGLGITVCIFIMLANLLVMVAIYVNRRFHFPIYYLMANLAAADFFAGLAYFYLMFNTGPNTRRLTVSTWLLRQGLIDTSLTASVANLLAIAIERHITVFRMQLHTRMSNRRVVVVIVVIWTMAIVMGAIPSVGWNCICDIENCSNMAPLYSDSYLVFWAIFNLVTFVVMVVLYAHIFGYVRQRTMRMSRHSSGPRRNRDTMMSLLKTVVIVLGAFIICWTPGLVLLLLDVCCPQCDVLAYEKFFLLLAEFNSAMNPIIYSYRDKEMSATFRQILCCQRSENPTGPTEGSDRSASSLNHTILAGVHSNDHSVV
Chain of Lysophosphatidic acid receptor 5 (Homo sapiens) (Q9H1C0 whole entry): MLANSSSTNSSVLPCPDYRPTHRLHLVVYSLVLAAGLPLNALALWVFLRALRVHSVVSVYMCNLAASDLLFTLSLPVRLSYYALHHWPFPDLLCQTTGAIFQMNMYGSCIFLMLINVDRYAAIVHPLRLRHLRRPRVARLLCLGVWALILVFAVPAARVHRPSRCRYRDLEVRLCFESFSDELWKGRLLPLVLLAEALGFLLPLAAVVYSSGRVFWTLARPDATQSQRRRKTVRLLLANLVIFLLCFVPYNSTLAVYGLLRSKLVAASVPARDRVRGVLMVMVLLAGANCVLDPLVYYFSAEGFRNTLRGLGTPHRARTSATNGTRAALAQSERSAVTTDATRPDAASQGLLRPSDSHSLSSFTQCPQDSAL

On to `O=C(Nc1cc(Cl)c(F)c(Cl)c1)c1cc(S(=O)(=O)N2CCOCC2)c(Cl)cc1Cl`, for which the inhibition result in [1], in data set [10], in [11], in data set [12], in data set [13] and in [14] was “inactive” in each case. The inhibition entry in data set [15] is “inactive”. In addition, the inhibition entry in data set [2] was “Active”. The outcome in data set [3], in [4], in data set [5], in [6] and in [7] was inactive. In addition, the Emax in data set [8] came out at 50%. The IC50 in [9] was 18 to 18.4 µM.

As for `O=C(Nc1cc(F)c(F)c(F)c1)c1cc(S(=O)(=O)N2CCOCC2)c(Cl)cc1Cl`, the inhibition result in data set [1], in data set [10], in [11], in [12], in data set [13] and in data set [14] was “inactive” throughout. For the same compound, in data set [15], the inhibition result was “inactive”. For the same compound, the inhibition entry in data set [2] and in [20] was “Active” each time. For the same compound, the outcome in data set [3], in data set [4], in data set [5], in data set [6] and in [7] was inactive. In data set [8], the Emax came out at 46.1%. Further, the IC50 in [9] lay within 14 to 14.5 µM. The inhibition result in [16] is “Dose-dependent effect”; in [19], 25 to 30%. Moreover, in data set [17], the result was Active. Besides, the Activity entry in [18] is “Non-Toxic”.

For `O=C(Nc1cc(F)c(Cl)c(F)c1)c1cc(S(=O)(=O)N2CCOCC2)c(Cl)cc1Cl`, the inhibition result in data set [1], in data set [10], in [11], in [12], in data set [13] and in [14] was “inactive” each time. Besides, the inhibition result in [15] was “inactive”. In addition, the inhibition result in data set [2] and in data set [20] was “Active” each time. In addition, the result in data set [3], in data set [4], in [5], in data set [6] and in data set [7] was inactive. In addition, the Emax in data set [8] was determined as 51%. Besides, the IC50 in data set [9] was in the range of 6 to 6.12 µM. In addition, in [16], the inhibition result is “Dose-dependent effect”. Also, the remaining at 16 h, 10 µM in data set [21] came to 101%. Besides, in [22], the remaining at 40 h, 10 µM is 108%. Also, the Activity result in data set [18] is given as “Non-Toxic”.

Take `CCCCCCCCCCCCCCCc1ccc(CP(=O)(O)O)cc1`: the Activity entry is “Non-Toxic” in [18] and “Toxic” in data set [23]. Besides, the inhibition in [19] fell in the range of 25 to 30%. In [20], the inhibition entry was “Active”.

As for `O=C(Nc1ccc(F)c(F)c1)c1cc(S(=O)(=O)N2CCOCC2)c(Cl)cc1Cl`, the inhibition entry in [1], in data set [14] and in data set [15] was “inactive” throughout. Also, the inhibition entry in [2] and in data set [20] was “Active” in each case. Besides, the inhibition entry in [16] is “Dose-dependent effect”.
